Assay results published in ChEMBL document CHEMBL5653631, “A Potent and Selective ULK1 Inhibitor Suppresses Autophagy and Sensitizes Cancer Cells to Nutrient Stress” (iScience, 2018).

What was measured:
[1] = biological target: Eukaryotic translation initiation factor 2-alpha kinase 1 (Homo sapiens) (UniProt Q9BQI3); test: Inhibition of human recombinant HRI at 40 nM related to control ULK1
[2] = biological target: Protein kinase C iota type (Homo sapiens) (UniProt P41743); test: Inhibition of human recombinant PKCi at 40 nM in presence of ATP by radiometric assay relative to control
[3] = biological target: Serine/threonine-protein kinase PLK3 (Homo sapiens) (UniProt Q9H4B4); test: Inhibition of human recombinant PLK3 at 40 nM in presence of ATP by radiometric assay relative to control
Serine/threonine-protein kinase PLK3 (Homo sapiens), sequence (Q9H4B4 whole entry, looked up): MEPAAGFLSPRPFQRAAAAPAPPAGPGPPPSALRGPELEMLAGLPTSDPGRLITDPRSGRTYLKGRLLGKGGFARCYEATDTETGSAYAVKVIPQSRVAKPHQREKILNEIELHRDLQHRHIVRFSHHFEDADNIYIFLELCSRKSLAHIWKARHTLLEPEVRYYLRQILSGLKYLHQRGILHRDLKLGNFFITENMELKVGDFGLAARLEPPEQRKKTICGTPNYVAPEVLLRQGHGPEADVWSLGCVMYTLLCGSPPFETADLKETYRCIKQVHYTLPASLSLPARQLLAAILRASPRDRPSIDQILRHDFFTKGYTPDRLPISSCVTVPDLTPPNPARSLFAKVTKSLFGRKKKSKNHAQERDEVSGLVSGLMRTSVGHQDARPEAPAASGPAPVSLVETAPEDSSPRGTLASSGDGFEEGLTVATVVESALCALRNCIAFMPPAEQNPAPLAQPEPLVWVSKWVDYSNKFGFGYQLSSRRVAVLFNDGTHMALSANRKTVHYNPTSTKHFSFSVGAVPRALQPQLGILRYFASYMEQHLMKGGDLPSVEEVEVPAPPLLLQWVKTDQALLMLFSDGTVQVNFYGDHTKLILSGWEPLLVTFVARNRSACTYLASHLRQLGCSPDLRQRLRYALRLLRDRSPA

[4] = biological target: Cyclin-dependent kinase-like 3 (Homo sapiens) (UniProt Q8IVW4); test: Inhibition of human recombinant CDKL3 at 40 nM related to control ULK1
Cyclin-dependent kinase-like 3 (Homo sapiens), sequence (Q8IVW4 whole entry, looked up): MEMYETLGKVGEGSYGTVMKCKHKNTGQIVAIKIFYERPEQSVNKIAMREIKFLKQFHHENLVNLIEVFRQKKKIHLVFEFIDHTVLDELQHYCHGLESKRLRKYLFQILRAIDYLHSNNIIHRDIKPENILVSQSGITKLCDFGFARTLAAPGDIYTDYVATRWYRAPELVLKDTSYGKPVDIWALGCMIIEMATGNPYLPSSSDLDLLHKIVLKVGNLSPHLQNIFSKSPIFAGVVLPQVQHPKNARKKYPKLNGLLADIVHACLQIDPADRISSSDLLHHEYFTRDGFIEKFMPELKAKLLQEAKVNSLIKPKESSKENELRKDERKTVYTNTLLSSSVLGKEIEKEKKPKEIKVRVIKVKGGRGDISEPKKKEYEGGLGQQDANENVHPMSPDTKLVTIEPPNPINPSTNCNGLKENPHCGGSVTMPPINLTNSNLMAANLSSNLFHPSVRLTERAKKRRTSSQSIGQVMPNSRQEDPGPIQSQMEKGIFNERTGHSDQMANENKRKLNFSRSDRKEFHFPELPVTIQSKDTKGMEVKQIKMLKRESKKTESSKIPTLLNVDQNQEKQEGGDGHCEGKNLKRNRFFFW

[5] = biological target: T1, Interleukin-1 receptor-associated kinase 4 (Homo sapiens) (UniProt Q9NWZ3); test: Inhibition of human recombinant IRAK4 at 40 nM related to control ULK1
T1 sequence (whole entry): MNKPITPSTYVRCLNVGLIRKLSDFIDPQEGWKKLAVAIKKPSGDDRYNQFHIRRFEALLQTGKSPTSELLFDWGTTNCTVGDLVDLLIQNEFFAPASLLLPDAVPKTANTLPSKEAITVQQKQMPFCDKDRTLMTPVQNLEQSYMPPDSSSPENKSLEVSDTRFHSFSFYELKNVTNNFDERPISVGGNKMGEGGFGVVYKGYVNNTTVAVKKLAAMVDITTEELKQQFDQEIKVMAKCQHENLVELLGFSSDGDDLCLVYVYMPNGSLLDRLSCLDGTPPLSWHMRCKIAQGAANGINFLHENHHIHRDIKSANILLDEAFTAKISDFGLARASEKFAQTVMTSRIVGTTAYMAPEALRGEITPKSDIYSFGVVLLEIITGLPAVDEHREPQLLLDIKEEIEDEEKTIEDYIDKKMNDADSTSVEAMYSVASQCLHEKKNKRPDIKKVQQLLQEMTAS

[6] = biological target: Mitogen-activated protein kinase kinase kinase 9 (Homo sapiens) (UniProt P80192); test: Inhibition of human recombinant MLK1 at 500 nM related to control ULK1
Mitogen-activated protein kinase kinase kinase 9 (Homo sapiens), sequence (P80192 whole entry, looked up): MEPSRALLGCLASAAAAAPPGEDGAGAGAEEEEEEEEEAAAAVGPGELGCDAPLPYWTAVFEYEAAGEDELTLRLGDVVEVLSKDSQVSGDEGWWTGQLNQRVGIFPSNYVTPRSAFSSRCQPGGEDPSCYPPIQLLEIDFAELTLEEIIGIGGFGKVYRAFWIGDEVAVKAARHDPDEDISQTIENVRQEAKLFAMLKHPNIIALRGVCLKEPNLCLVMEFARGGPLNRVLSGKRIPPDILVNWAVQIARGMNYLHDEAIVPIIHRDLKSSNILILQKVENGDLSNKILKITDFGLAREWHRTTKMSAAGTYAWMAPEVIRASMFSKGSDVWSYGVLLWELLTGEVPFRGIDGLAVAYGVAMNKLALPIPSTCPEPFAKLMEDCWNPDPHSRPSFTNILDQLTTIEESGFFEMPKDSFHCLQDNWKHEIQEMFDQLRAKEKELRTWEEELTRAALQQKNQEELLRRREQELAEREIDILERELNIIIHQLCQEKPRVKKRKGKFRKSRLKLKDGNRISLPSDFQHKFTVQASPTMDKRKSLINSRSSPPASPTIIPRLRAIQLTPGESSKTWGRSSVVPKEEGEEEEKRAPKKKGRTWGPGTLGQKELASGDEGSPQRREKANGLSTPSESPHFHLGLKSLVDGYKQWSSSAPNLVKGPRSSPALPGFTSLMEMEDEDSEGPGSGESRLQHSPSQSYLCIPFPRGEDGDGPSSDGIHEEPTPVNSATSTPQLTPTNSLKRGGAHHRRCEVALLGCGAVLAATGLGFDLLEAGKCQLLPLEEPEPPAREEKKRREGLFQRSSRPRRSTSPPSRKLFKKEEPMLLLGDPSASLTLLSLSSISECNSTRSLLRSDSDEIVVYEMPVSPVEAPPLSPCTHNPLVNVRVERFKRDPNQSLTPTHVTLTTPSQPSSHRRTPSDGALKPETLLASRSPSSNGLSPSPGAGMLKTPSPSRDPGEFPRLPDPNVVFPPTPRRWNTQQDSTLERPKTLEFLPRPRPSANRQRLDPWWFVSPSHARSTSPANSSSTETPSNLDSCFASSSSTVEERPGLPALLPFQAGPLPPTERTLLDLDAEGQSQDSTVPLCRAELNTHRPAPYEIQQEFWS

[7] = biological target: Tyrosine-protein kinase ABL2 (Homo sapiens) (UniProt P42684); test: Inhibition of human recombinant ABL2 at 500 nM in presence of ATP by radiometric assay relative to control
Summary of the method: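 Panel of 327 recombinant human kinases in radiometric activity assays, each screened in duplicate at a single inhibitor concentration; percent activity remaining relative to vehicle control, percent inhibition taken as 100 minus activity remaining.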

[8] = biological target: Dual specificity tyrosine-phosphorylation-regulated kinase 1B (Homo sapiens) (UniProt Q9Y463); test: Inhibition of human recombinant DYRK1B at 500 nM in presence of ATP by radiometric assay relative to control
Dual specificity tyrosine-phosphorylation-regulated kinase 1B (Homo sapiens), sequence (Q9Y463 whole entry, looked up): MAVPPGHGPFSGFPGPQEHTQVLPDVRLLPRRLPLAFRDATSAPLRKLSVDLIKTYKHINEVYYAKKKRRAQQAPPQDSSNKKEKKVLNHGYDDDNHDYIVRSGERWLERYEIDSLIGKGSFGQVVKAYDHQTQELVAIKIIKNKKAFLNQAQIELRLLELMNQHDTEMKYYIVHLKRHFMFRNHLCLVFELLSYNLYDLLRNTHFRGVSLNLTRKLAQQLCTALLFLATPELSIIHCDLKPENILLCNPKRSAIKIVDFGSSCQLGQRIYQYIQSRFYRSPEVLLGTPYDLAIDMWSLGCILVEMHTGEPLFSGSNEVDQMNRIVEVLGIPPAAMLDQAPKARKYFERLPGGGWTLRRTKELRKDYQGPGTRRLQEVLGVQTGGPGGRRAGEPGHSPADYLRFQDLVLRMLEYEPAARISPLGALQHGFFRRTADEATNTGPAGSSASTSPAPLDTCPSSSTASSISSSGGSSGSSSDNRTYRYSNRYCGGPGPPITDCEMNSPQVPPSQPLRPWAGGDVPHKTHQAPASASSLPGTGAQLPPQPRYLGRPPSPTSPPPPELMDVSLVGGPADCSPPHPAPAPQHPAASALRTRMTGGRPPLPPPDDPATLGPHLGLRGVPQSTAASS

[9] = biological target: T2, Activin receptor type-1B (Homo sapiens) (UniProt P36896); test: Inhibition of human recombinant ALK4 at 15 nM related to control ULK1
T2 sequence (whole entry): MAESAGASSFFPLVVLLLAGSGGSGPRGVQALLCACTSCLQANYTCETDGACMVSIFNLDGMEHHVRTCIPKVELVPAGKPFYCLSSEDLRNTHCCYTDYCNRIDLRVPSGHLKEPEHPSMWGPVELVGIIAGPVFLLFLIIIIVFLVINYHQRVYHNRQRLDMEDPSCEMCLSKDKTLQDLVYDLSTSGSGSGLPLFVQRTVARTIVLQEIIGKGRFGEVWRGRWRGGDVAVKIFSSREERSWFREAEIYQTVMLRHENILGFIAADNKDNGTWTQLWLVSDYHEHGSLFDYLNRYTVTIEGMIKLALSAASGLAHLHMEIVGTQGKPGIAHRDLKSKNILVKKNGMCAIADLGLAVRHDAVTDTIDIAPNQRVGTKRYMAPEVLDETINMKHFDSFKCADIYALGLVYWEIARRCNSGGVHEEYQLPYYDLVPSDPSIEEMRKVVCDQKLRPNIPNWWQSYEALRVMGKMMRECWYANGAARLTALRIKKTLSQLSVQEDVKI
Summary of the method: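 Panel of 327 recombinant human kinases, each assayed in vitro by radiometric activity assay in duplicate at a single inhibitor concentration per compound, chosen with reference to its ULK1 inhibition. Activity remaining was expressed as percent of vehicle control, and percent inhibition was calculated as 100 minus percent activity remaining.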

[10] = biological target: T3, Serine/threonine-protein kinase Nek9 (Homo sapiens) (UniProt Q8TD19); test: Inhibition of human recombinant NEK9 at 15 nM in presence of ATP by radiometric assay relative to control
T3 sequence (whole entry): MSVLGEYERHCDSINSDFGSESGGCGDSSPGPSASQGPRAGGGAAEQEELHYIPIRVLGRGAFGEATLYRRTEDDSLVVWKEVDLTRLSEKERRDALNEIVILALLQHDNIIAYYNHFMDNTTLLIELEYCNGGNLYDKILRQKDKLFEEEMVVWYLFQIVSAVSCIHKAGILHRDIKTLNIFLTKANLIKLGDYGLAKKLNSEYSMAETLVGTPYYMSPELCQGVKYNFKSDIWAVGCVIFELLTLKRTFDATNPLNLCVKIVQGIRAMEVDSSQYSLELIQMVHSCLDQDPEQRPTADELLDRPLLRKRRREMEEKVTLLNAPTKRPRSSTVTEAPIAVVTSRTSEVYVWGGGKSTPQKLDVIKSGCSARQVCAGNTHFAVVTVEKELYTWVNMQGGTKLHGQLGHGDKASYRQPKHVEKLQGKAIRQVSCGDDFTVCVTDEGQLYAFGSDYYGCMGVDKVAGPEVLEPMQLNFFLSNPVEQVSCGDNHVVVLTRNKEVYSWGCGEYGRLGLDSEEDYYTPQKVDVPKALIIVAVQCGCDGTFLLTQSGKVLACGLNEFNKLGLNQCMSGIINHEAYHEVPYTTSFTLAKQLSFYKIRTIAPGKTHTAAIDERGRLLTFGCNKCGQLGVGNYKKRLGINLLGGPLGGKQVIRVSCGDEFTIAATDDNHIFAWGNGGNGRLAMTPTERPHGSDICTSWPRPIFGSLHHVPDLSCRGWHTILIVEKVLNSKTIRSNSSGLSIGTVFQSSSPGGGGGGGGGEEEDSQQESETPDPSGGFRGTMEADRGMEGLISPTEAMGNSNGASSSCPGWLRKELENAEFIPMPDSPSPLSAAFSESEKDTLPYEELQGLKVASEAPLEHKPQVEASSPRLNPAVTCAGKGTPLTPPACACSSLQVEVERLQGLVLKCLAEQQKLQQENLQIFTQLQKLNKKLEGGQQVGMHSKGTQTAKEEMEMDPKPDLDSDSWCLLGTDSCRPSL

[11] = biological target: Homeodomain-interacting protein kinase 3 (Homo sapiens) (UniProt Q9H422); test: Inhibition of human recombinant HIPK3 at 15 nM in presence of ATP by radiometric assay relative to control
Homeodomain-interacting protein kinase 3 (Homo sapiens), sequence (Q9H422 whole entry, looked up): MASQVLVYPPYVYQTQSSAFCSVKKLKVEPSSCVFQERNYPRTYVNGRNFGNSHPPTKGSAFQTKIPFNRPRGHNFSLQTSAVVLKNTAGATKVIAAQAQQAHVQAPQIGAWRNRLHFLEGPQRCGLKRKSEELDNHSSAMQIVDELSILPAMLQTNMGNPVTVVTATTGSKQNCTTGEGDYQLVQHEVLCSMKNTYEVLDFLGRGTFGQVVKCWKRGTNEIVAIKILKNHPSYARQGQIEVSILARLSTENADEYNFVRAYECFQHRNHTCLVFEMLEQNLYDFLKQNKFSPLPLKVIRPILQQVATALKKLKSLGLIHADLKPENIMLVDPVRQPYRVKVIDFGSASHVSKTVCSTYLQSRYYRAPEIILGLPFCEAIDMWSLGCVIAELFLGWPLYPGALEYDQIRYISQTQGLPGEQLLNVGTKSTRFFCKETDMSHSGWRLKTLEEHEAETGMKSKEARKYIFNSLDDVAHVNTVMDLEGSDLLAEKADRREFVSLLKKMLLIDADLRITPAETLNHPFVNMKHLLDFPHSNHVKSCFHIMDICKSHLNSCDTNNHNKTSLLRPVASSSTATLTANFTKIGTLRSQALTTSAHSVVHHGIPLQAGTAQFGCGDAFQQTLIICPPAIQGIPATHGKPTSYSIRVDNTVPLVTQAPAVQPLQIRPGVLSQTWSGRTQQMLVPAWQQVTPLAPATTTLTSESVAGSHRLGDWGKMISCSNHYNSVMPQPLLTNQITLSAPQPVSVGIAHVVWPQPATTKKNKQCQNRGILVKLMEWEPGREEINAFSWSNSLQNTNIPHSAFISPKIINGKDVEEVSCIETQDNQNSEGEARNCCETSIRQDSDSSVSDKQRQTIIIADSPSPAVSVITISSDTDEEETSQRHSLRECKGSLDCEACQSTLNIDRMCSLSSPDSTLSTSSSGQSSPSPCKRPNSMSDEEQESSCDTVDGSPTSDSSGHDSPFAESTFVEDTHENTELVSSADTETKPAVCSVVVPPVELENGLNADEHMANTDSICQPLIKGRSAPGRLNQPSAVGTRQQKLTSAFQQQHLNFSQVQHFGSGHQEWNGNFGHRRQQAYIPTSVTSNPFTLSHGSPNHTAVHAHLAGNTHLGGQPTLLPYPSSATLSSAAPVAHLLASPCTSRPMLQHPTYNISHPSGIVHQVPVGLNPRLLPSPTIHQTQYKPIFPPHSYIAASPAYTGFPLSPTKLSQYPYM

[12] = biological target: T3, Serine/threonine-protein kinase Nek9 (Homo sapiens); test: Inhibition of human recombinant NEK9 at 15 nM related to control ULK1
[13] = biological target: Cyclin-dependent kinase 6 (Homo sapiens) (UniProt Q00534); test: Inhibition of human recombinant CDK6 at 15 nM related to control ULK1
Cyclin-dependent kinase 6 (Homo sapiens), sequence (Q00534 whole entry): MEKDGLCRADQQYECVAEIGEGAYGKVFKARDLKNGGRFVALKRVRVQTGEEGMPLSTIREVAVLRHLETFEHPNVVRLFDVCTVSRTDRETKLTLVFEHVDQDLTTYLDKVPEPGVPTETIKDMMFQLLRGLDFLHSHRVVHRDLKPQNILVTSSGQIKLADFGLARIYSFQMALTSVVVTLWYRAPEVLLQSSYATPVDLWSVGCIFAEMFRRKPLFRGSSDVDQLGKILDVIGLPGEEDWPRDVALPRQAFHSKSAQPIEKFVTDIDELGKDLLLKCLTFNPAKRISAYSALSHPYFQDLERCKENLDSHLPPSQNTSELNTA

O=C(N[C@@H](C1CC1)C(F)(F)F)c1cc(-c2cnn3cc(-c4ccc(F)cc4)cnc23)cs1
fold change (FC) [1]: 0.01
inhibition [2]: 0%
inhibition [3]: 0%
fold change (FC) [4]: 0.53
fold change (FC) [5]: 0

CNC(=O)c1ccccc1Oc1nc(Nc2cc(OC)c(OC)c(OC)c2)ncc1Br
fold change (FC) [6]: 1.18
inhibition [7]: 21%
inhibition [8]: 0%

CC(C)[C@H](NC(=O)c1cc(-c2cnn3cc(-c4ccc(OCCN5CCCCC5)cc4)cnc23)cs1)C(F)(F)F
fold change (FC) [9]: 0.23
inhibition [10]: 22%
inhibition [11]: 0%
fold change (FC) [12]: 0.25
fold change (FC) [13]: 0.09
